Source: ChEMBL document CHEMBL4325897, “Discovery, synthesis of novel fusidic acid derivatives possessed amino-terminal groups at the 3-hydroxyl position with anticancer activity” (Eur J Med Chem, 2019)
In brackets after ≈: the same amount, converted by molar mass.

Tests used:
HeLa [1] = experiment: Cytotoxicity against human HeLa cells assessed as cell viability at 1.5 uM after 72 hrs by MTT assay relative to control; type: functional; conditions: read-out: Activity
In short: (§1)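 Cells grown in DMEM with 10% heat-inactivated FCS and penicillin/streptomycin at 37 °C, 5% CO2, and used in log phase. Seeded in 96-well plates and exposed to compounds at 5 μM and 1.5 μM for 72 h. MTT added, formazan dissolved in DMSO, OD read at 570 nm, and survival rate calculated. Average of at least three independent experiments.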

MKN-45 [2] = experiment: Cytotoxicity against human MKN45 cells assessed as cell viability at 1.5 uM after 72 hrs by MTT assay relative to control; type: functional; conditions: MKN-45, 72 h, read-out: Activity; in short: as §1
U-87 MG [3] = experiment: Cytotoxicity against human U87 cells assessed as cell viability at 1.5 uM after 72 hrs by MTT assay relative to control; type: functional, U-87MG ATCC; conditions: read-out: Activity; in short: as §1
[4] = Cytotoxicity against human KBV cells assessed as cell viability at 5 uM after 72 hrs by MTT assay relative to control; type: functional; conditions: read-out: Activity; in short: as §1
[5] = Cytotoxicity against human KBV cells assessed as cell viability at 1.5 uM after 72 hrs by MTT assay relative to control; type: functional; conditions: read-out: Activity; in short: as §1
HeLa [6] = experiment: Cytotoxicity against human HeLa cells assessed as cell viability at 5 uM after 72 hrs by MTT assay relative to control; type: functional; conditions: read-out: Activity; in short: as §1
U-87 MG [7] = experiment: Cytotoxicity against human U87 cells assessed as cell viability at 5 uM after 72 hrs by MTT assay relative to control; type: functional, U-87MG ATCC; conditions: read-out: Activity; in short: as §1
MKN-45 [8] = experiment: Cytotoxicity against human MKN45 cells assessed as cell viability at 5 uM after 72 hrs by MTT assay relative to control; type: functional; conditions: MKN-45, 72 h, read-out: Activity; in short: as §1
Staphylococcus aureus = experiment: Antibacterial activity against Staphylococcus aureus; type: functional
[9] = Cytotoxicity against HEK293 cells assessed as reduction in cell viability after 72 hrs by MTT assay; type: cell-based; conditions: human

| MIC (Staphylococcus aureus) [µg/mL] | SMILES | viability at 1.5 µM (HeLa [1]) [%] | viability at 1.5 µM (MKN-45 [2]) [%] | viability at 1.5 µM (U-87 MG [3]) [%] | viability at 5 µM [4] [%] | viability at 1.5 µM [5] [%] | viability at 5 µM (HeLa [6]) [%] | viability at 5 µM (U-87 MG [7]) [%] | viability at 5 µM (MKN-45 [8]) [%] | CC50 at 72 h [9] [µg/mL] |
| --- | --- | --- | --- | --- | --- | --- | --- | --- | --- | --- |
| – | CC(=O)O[C@H]1C[C@@]2(C)[C@@H](C[C@@H](O)[C@H]3[C@@]4(C)CC[C@@H](OC(=O)c5ccccc5C(=O)N5CCOCC5)[C@@H](C)[C@@H]4CC[C@@]32C)/C1=C(\CCC=C(C)C)C(=O)OCc1ccccc1 | 76 | 104 | 86 | 66 | 81 | 60 | 77 | 92 | – |
| – | CC(=O)O[C@H]1C[C@@]2(C)[C@@H](C[C@@H](O)[C@H]3[C@@]4(C)CC[C@@H](OC(=O)CCCCCCCCCCN)[C@@H](C)[C@@H]4CC[C@@]32C)/C1=C(\CCC=C(C)C)C(=O)OCc1ccccc1 | 100 | 96 | 49 | 9 | 93 | 19 | 10 | 5 | – |
| – | CC(=O)O[C@H]1C[C@@]2(C)[C@@H](C[C@@H](O)[C@H]3[C@@]4(C)CC[C@@H](OC(=O)c5ccccc5C(=O)N5CCN(C)CC5)[C@@H](C)[C@@H]4CC[C@@]32C)/C1=C(\CCC=C(C)C)C(=O)OCc1ccccc1 | 83 | 104 | 86 | 75 | 89 | 73 | 77 | 99 | – |
| – | CC(=O)O[C@H]1C[C@@]2(C)[C@@H](C[C@@H](O)[C@H]3[C@@]4(C)CC[C@@H](OC(=O)[C@@H](N)CCCCN)[C@@H](C)[C@@H]4CC[C@@]32C)/C1=C(\CCC=C(C)C)C(=O)OCc1ccccc1 | 101 | 91 | 105 | 18 | 99 | 8 | 9 | 8 | – |
| > 32 | CC(=O)O[C@H]1C[C@@]2(C)[C@@H](C[C@@H](O)[C@H]3[C@@]4(C)CC[C@@H](OC(=O)CN)[C@@H](C)[C@@H]4CC[C@@]32C)/C1=C(\CCC=C(C)C)C(=O)OCc1ccccc1 | 100 | 95 | 94 | 28 | 97 | 96 | 41 | 93 | 10.8 (≈ 16.3 µM) |
| – | CC(=O)O[C@H]1C[C@@]2(C)[C@@H](C[C@@H](O)[C@H]3[C@@]4(C)CC[C@@H](OC(=O)C(C)N)[C@@H](C)[C@@H]4CC[C@@]32C)/C1=C(\CCC=C(C)C)C(=O)OCc1ccccc1 (stereo not given in full) | 102 | 96 | 95 | 15 | 95 | 23 | 33 | 91 | – |
| – | CC(=O)O[C@H]1C[C@@]2(C)[C@@H](C[C@@H](O)[C@H]3[C@@]4(C)CC[C@@H](OC(=O)CCC(=O)N5CCOCC5)[C@@H](C)[C@@H]4CC[C@@]32C)/C1=C(\CCC=C(C)C)C(=O)OCc1ccccc1 | 76 | 82 | 91 | 66 | 78 | 64 | 93 | 78 | – |
| – | CC(=O)O[C@H]1C[C@@]2(C)[C@@H](C[C@@H](O)[C@H]3[C@@]4(C)CC[C@@H](OC(=O)c5nccnc5C(=O)O)[C@@H](C)[C@@H]4CC[C@@]32C)/C1=C(\CCC=C(C)C)C(=O)OCc1ccccc1 | 76 | 95 | 88 | 108 | 86 | 69 | 90 | 87 | – |
| – | CC(=O)O[C@H]1C[C@@]2(C)[C@@H](C[C@@H](O)[C@H]3[C@@]4(C)CC[C@@H](OC(=O)CCCCCCCN)[C@@H](C)[C@@H]4CC[C@@]32C)/C1=C(\CCC=C(C)C)C(=O)OCc1ccccc1 | 99 | 16 | 116 | 11 | 83 | 19 | 10 | 4 | – |
| – | CC(=O)O[C@H]1C[C@@]2(C)[C@@H](C[C@@H](O)[C@H]3[C@@]4(C)CC[C@@H](OC(=O)CCCN)[C@@H](C)[C@@H]4CC[C@@]32C)/C1=C(\CCC=C(C)C)C(=O)OCc1ccccc1 | 101 | 90 | 10 | 13 | 98 | 23 | 9 | 6 | – |
| – | CC(=O)O[C@H]1C[C@@]2(C)[C@@H](C[C@@H](O)[C@H]3[C@@]4(C)CC[C@@H](OC(=O)c5ccccc5C(=O)n5ccnc5)[C@@H](C)[C@@H]4CC[C@@]32C)/C1=C(\CCC=C(C)C)C(=O)OCc1ccccc1 | 84 | 103 | 85 | 69 | 81 | 63 | 77 | 92 | – |
| – | CC(=O)O[C@H]1C[C@@]2(C)[C@@H](C[C@@H](O)[C@H]3[C@@]4(C)CC[C@@H](OC(=O)CCC(=O)N5CCN(C)CC5)[C@@H](C)[C@@H]4CC[C@@]32C)/C1=C(\CCC=C(C)C)C(=O)OCc1ccccc1 | 70 | 81 | 87 | 71 | 82 | 47 | 88 | 75 | – |
| – | CC(=O)O[C@H]1C[C@@]2(C)[C@@H](C[C@@H](O)[C@H]3[C@@]4(C)CC[C@@H](OC(=O)CCC(=O)n5cccn5)[C@@H](C)[C@@H]4CC[C@@]32C)/C1=C(\CCC=C(C)C)C(=O)OCc1ccccc1 | 75 | 88 | 87 | 80 | 77 | 71 | 83 | 83 | – |
| – | CC(=O)O[C@H]1C[C@@]2(C)[C@@H](C[C@@H](O)[C@H]3[C@@]4(C)CC[C@@H](OC(=O)C(N)CC(C)C)[C@@H](C)[C@@H]4CC[C@@]32C)/C1=C(\CCC=C(C)C)C(=O)OCc1ccccc1 (stereo not given in full) | 99 | 95 | 106 | 83 | 96 | 22 | 111 | 92 | – |
| – | CC(=O)O[C@H]1C[C@@]2(C)[C@@H](C[C@@H](O)[C@H]3[C@@]4(C)CC[C@@H](OC(=O)CCC(=O)O)[C@@H](C)[C@@H]4CC[C@@]32C)/C1=C(\CCC=C(C)C)C(=O)OCc1ccccc1 | 83 | 74 | 86 | 66 | 72 | 69 | 84 | 76 | – |
| 32 (≈ 42.4 µM) | CC(=O)O[C@H]1C[C@@]2(C)[C@@H](C[C@@H](O)[C@H]3[C@@]4(C)CC[C@@H](OC(=O)c5ccccc5C(=O)O)[C@@H](C)[C@@H]4CC[C@@]32C)/C1=C(\CCC=C(C)C)C(=O)OCc1ccccc1 | 89 | 78 | 81 | 81 | 78 | 68 | 85 | 76 | 20.6 (≈ 27.3 µM) |
| – | CC(=O)O[C@H]1C[C@@]2(C)[C@@H](C[C@@H](O)[C@H]3[C@@]4(C)CC[C@@H](OC(=O)c5ccccc5C(=O)n5cccn5)[C@@H](C)[C@@H]4CC[C@@]32C)/C1=C(\CCC=C(C)C)C(=O)OCc1ccccc1 | 90 | 101 | 90 | 79 | 85 | 82 | 87 | 96 | – |
